For one molecule, Activity results are on record in ChEMBL document CHEMBL4382192, “Discovery of a potent dual ALK and EGFR T790M inhibitor” (Eur J Med Chem, 2017).

Assay [1] relates to Tyrosine-protein kinase ABL1 (Homo sapiens), P00519 [E255K]. In words: Binding affinity to human phosphorylated ABL1 E255K mutant (S229 to K512 residues) expressed in mammalian expression system assessed as residual binding level at 1 uM by Kinomescan method relative to control. In outline: (§1)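 Kinome-wide selectivity panel run by the KINOMEscan method, with the test compound at a single concentration of 1 μM. Wild-type and mutant kinases were profiled in the same screen.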

Assay [2] concerns Tyrosine-protein kinase ABL1 (Homo sapiens), P00519 [F317I]. In words: Binding affinity to human non-phosphorylated ABL1 F317I mutant (S229 to K512 residues) expressed in mammalian expression system assessed as residual binding level at 1 uM by Kinomescan method relative to control. Summed up:
as §1

Assay [3] concerns Tyrosine-protein kinase ABL1 (Homo sapiens), P00519 [T315I]. Put plainly: Binding affinity to human phosphorylated ABL1 T315I mutant (S229 to K512 residues) expressed in mammalian expression system assessed as residual binding level at 1 uM by Kinomescan method relative to control. In outline:
as §1

The target of assay [4] is Atypical kinase COQ8B, mitochondrial (Homo sapiens) (UniProt Q96D53). Put plainly: Binding affinity to wild-type human full length ADCK4 (M1 to S544 residues) expressed in bacterial expression system assessed as residual binding level at 1 uM by Kinomescan method relative to control.
Atypical kinase COQ8B, mitochondrial (Homo sapiens), sequence (Q96D53 whole entry, the tested form may be a part): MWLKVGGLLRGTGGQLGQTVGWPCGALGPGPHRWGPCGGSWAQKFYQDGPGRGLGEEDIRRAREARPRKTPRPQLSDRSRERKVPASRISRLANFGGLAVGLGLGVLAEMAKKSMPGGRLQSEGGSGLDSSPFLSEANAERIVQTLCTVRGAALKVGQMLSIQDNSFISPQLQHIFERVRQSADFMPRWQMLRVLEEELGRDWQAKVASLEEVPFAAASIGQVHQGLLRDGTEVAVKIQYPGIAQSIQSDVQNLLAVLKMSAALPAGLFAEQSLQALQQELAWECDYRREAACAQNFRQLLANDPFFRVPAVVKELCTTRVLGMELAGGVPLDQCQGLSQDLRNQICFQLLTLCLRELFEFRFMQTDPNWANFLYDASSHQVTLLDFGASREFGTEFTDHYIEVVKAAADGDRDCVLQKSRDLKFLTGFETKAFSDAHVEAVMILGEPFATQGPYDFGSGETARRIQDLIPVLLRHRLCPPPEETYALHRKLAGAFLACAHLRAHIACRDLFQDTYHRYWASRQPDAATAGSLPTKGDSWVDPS
In assay [5] the target is Cyclin-dependent kinase 4 (Homo sapiens) (UniProt P11802). In words: Binding affinity to wild-type human full length CDK4 (M1 to E303 residues) expressed in mammalian expression system assessed as residual binding level at 1 uM by Kinomescan method relative to control.
Cyclin-dependent kinase 4 (Homo sapiens), sequence (P11802 whole entry, the tested form may be a part): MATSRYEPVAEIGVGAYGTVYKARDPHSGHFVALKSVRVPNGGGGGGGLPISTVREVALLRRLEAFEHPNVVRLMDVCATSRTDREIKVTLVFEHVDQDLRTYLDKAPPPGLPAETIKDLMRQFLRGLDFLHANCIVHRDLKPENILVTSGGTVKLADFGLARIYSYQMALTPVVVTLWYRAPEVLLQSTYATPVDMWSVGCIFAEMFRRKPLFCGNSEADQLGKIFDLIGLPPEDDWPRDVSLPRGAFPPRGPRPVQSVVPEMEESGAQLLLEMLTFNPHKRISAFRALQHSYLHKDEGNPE
For assay [6], the target named is Cyclin-dependent kinase 8 (Homo sapiens) (UniProt P49336). Put plainly: Binding affinity to wild-type human partial length CDK8 (M1 to T360 residues) expressed in bacterial expression system assessed as residual binding level at 1 uM by Kinomescan method relative to control.
Assay [7] has as its target Cyclin-dependent kinase-like 2 (Homo sapiens) (UniProt Q92772). Put plainly: Binding affinity to wild-type human partial length CDKL2 (M1 to D327 residues) expressed in bacterial expression system assessed as residual binding level at 1 uM by Kinomescan method relative to control.
Assay [8] concerns the target Dual specificity protein kinase CLK2 (Homo sapiens) (UniProt P49760). In words: Binding affinity to wild-type human partial length CLK2 (D144 to R498 residues) expressed in bacterial expression system assessed as residual binding level at 1 uM by Kinomescan method relative to control.
The target in assay [9] is Dual specificity protein kinase CLK3 (Homo sapiens) (UniProt P49761). In words: Binding affinity to wild-type human full length CLK3 (M1 to R490 residues) expressed in bacterial expression system assessed as residual binding level at 1 uM by Kinomescan method relative to control.
Dual specificity protein kinase CLK3 (Homo sapiens), sequence (P49761 whole entry, looked up, the tested form may be a part): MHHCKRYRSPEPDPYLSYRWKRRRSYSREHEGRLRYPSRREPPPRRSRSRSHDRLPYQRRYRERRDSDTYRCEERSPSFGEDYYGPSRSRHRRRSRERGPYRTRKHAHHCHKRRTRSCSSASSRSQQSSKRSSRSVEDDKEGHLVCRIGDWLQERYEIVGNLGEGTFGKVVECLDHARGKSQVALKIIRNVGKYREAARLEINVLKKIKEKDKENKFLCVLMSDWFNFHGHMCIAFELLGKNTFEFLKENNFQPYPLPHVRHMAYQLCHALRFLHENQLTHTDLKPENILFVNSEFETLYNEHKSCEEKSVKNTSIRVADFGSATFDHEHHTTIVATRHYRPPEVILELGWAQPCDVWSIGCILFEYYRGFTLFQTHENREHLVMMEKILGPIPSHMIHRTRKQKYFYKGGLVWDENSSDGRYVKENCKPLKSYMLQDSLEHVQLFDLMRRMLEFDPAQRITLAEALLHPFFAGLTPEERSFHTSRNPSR
Assay [10] has as its target Dual specificity protein kinase CLK4 (Homo sapiens) (UniProt Q9HAZ1). Put plainly: Binding affinity to wild-type human partial length CLK4 (R135 to K481 residues) expressed in bacterial expression system assessed as residual binding level at 1 uM by Kinomescan method relative to control.
For assay [11], the target named is Epithelial discoidin domain-containing receptor 1 (Homo sapiens) (UniProt Q08345). In words: Binding affinity to wild-type human partial length DDR1 (R565 to V876 residues) expressed in bacterial expression system assessed as residual binding level at 1 uM by Kinomescan method relative to control.
Assay [12] deals with Epidermal growth factor receptor (Homo sapiens), P00533 [UNDEFINED MUTATION]. Put plainly: Binding affinity to human partial length EGFR L747-S752del/P753S mutant expressed in bacterial expression system assessed as residual binding level at 1 uM by Kinomescan method relative to control. In outline:
as §1

The target in assay [13] is MAP/microtubule affinity-regulating kinase 4 (Homo sapiens) (UniProt Q96L34). Put plainly: Binding affinity to wild-type human partial length MARK4 (K29 to G340 residues) expressed in bacterial expression system assessed as residual binding level at 1 uM by Kinomescan method relative to control.
The target in assay [14] is Hepatocyte growth factor receptor (Homo sapiens) (UniProt P08581). Put plainly: Binding affinity to wild-type human partial length MET (D1010 to S1367 residues) expressed in bacterial expression system assessed as residual binding level at 1 uM by Kinomescan method relative to control.
The target of assay [15] is Muscle, skeletal receptor tyrosine-protein kinase (Homo sapiens) (UniProt O15146). In words: Binding affinity to wild-type human partial length MUSK (M553 to V869 residues) expressed in bacterial expression system assessed as residual binding level at 1 uM by Kinomescan method relative to control.
Muscle, skeletal receptor tyrosine-protein kinase (Homo sapiens), sequence (O15146 whole entry, the tested form may be a part): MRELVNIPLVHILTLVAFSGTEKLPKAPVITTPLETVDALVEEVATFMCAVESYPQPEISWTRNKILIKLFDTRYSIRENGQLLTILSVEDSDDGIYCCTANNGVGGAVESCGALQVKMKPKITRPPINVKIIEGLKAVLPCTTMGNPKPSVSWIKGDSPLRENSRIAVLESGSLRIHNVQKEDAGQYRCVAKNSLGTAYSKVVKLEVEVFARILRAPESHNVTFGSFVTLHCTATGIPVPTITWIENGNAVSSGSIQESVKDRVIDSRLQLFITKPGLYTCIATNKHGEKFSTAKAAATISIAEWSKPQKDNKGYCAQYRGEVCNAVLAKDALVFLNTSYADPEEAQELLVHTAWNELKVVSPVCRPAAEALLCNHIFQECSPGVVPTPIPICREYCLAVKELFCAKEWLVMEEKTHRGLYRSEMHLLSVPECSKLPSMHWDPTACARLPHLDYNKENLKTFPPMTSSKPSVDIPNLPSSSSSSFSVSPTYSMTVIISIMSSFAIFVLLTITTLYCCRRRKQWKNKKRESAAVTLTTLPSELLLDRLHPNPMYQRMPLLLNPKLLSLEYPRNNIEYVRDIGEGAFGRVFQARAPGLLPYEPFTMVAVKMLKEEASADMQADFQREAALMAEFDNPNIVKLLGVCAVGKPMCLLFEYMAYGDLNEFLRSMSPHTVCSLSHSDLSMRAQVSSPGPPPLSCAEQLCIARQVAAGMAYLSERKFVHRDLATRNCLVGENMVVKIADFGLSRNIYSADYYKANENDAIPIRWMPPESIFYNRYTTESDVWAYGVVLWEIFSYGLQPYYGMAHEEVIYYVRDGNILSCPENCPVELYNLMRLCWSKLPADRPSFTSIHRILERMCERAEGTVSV
The target in assay [16] is Myosin light chain kinase 2, skeletal/cardiac muscle (Homo sapiens) (UniProt Q9H1R3). In words: Binding affinity to wild-type human partial length MYLK2 (D258 to K570 residues) expressed in bacterial expression system assessed as residual binding level at 1 uM by Kinomescan method relative to control.
Myosin light chain kinase 2, skeletal/cardiac muscle (Homo sapiens), sequence (Q9H1R3 whole entry, the tested form may be a part): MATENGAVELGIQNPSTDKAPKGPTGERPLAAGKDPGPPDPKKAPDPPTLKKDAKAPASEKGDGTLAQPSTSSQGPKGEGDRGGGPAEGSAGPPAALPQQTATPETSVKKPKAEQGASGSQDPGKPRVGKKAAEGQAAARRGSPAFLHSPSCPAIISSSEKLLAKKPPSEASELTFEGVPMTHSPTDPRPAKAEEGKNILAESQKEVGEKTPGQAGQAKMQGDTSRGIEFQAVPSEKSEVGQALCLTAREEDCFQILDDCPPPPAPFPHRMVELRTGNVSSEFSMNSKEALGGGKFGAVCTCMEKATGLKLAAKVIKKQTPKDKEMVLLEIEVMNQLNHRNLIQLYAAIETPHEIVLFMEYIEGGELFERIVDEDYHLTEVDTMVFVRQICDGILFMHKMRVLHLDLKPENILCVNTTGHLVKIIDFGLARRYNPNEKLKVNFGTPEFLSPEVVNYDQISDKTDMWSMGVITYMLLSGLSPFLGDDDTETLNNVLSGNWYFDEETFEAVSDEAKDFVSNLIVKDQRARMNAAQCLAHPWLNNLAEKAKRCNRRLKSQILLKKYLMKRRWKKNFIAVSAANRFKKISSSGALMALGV
The target in assay [17] is Phosphatidylinositol 4-phosphate 5-kinase type-1 gamma (Homo sapiens) (UniProt O60331). In words: Binding affinity to wild-type human partial length PIP5K1C (M1 to T668 residues) expressed in mammalian expression system assessed as residual binding level at 1 uM by Kinomescan method relative to control.
The target of assay [18] is Proto-oncogene tyrosine-protein kinase ROS (Homo sapiens) (UniProt P08922). In words: Binding affinity to wild-type human partial length ROS1 (A1921 to N2240 residues) expressed in bacterial expression system assessed as residual binding level at 1 uM by Kinomescan method relative to control.
Assay [19] deals with Ribosomal protein S6 kinase alpha-4 (Homo sapiens) (UniProt O75676). Put plainly: Binding affinity to wild-type human partial length C-terminal RPS6KA4 kinase domain 2 (M375 to T705 residues) expressed in mammalian expression system assessed as residual binding level at 1 uM by Kinomescan method relative to control.
Assay [20] has as its target Serine/threonine-protein kinase Sgk3 (Homo sapiens) (UniProt Q96BR1). In words: Binding affinity to wild-type human partial length SGK3 (M119 to L496 residues) expressed in mammalian expression system assessed as residual binding level at 1 uM by Kinomescan method relative to control.
For assay [21], the target named is Proto-oncogene tyrosine-protein kinase Src (Homo sapiens) (UniProt P12931). In words: Binding affinity to wild-type human partial length SRC (L240 to L536 residues) expressed in bacterial expression system assessed as residual binding level at 1 uM by Kinomescan method relative to control.
In assay [22] the target is Angiopoietin-1 receptor (Homo sapiens) (UniProt Q02763). In words: Binding affinity to wild-type human partial length TIE2 (N804 to T1112 residues) expressed in bacterial expression system assessed as residual binding level at 1 uM by Kinomescan method relative to control.
The target in assay [23] is Testis-specific serine/threonine-protein kinase 3 (Homo sapiens) (UniProt Q96PN8). In words: Binding affinity to wild-type human full length TSSK3 (M1 to T268 residues) expressed in mammalian expression system assessed as residual binding level at 1 uM by Kinomescan method relative to control.

Serine/threonine-protein kinase Sgk3 (Homo sapiens), sequence (Q96BR1 whole entry, the tested form may be a part): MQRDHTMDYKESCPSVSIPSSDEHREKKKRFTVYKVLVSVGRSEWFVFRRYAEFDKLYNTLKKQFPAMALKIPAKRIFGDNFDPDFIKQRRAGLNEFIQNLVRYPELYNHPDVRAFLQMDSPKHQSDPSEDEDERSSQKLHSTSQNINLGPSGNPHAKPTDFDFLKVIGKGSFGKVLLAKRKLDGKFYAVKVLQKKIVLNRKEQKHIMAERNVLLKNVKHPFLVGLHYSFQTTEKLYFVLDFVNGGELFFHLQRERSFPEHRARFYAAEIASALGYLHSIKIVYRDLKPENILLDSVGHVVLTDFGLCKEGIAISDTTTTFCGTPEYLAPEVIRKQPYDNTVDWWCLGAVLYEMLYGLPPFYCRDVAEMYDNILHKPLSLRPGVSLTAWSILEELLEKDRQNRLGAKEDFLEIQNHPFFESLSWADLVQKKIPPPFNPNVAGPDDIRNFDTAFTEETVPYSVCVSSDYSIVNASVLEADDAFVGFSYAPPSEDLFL
Epidermal growth factor receptor (Homo sapiens), P00533 [UNDEFINED MUTATION], sequence (P00533 whole entry, looked up, stated change not applied): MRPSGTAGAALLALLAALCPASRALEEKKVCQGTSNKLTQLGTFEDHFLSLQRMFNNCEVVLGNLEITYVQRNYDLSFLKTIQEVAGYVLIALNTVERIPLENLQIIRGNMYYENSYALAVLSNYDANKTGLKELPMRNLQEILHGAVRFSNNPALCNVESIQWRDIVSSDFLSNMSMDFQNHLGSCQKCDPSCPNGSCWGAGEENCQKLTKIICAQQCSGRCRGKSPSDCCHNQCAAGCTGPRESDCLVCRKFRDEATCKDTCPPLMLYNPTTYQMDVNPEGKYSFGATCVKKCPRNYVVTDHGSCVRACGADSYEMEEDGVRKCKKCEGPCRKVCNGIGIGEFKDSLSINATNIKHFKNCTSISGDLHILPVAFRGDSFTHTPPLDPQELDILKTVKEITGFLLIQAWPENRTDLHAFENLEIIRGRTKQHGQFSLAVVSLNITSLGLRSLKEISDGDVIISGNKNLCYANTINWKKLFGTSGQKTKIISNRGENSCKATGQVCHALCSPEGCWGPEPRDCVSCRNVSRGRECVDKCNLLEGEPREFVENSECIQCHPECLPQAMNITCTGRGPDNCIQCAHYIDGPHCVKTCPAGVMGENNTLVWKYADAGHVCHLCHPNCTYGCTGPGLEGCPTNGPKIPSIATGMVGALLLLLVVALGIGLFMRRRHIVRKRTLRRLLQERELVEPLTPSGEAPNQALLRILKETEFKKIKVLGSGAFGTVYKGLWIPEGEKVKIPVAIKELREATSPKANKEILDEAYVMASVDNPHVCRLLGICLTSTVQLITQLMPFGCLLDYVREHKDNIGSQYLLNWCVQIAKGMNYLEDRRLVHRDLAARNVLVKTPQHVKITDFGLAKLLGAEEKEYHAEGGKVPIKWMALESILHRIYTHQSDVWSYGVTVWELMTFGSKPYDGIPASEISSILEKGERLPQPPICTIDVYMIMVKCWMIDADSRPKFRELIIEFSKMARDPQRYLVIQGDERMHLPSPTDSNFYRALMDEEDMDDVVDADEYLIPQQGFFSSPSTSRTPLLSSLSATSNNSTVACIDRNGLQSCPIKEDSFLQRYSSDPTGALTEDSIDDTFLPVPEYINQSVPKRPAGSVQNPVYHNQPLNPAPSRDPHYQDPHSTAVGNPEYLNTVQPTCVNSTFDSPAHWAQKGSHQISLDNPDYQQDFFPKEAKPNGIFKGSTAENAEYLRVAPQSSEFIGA
Cyclin-dependent kinase-like 2 (Homo sapiens), sequence (Q92772 whole entry, the tested form may be a part): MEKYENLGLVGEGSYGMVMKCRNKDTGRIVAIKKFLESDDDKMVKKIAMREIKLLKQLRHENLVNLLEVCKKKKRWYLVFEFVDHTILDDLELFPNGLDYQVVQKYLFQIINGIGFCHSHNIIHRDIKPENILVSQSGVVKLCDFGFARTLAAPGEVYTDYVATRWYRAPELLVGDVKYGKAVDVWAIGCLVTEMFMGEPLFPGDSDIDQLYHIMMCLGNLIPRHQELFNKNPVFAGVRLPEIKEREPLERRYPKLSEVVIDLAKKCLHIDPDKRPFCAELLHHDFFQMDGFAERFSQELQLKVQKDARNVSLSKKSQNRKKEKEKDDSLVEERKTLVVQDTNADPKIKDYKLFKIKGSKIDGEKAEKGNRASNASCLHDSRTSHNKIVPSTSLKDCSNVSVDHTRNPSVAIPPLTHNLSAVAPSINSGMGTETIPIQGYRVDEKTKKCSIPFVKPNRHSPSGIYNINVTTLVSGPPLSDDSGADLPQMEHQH

For `C=CC(=O)Nc1cc(Nc2ncc(Cl)c(Nc3ccccc3S(=O)(=O)C(C)C)n2)c(OC)cc1N(C)CCN(C)C`, the Activity amounted to 12% in assay [1]; 0.05% in [2]; 0.35% in [3]; 43% in assay [4]; 99% in assay [5]; 90% in [6]. Besides, the Activity in assay [7] is 93%; in [8], 1.7%; in assay [9], 23%; in assay [10], 15%; in [11], 16%; in assay [12] it was 0%. The Activity in [13] came out at 6%; in [14], 30%; in assay [15] it was 92%; in [16] it was 77%; in assay [17] it was 98%; in assay [18], 0%. Moreover, the Activity is 100% in assay [19]; 53% in [20]; 34% in [21]; 20% in [22]; 46% in assay [23].
